Converted amounts (≈) assume the structure as drawn.
These molecules were tested on Candida albicans (assay: Antifungal activity against Candida albicans ATCC 10231 by NCCLS-protocol based microplate reader analysis).
Format: functional
In short: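 Broth microdilution per NCCLS. Strains grown on potato dextrose agar; inoculum prepared from broth culture (28 °C, 48 h) and adjusted to 104 mycelial fragments/mL. Compounds from 100 μM DMSO stock were serially diluted in triplicate, spore suspension added to 200 μL final volume. Carbendazim served as positive control. Absorbance read at 492 nm after incubation; MIC calculated.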

Row | SMILES | MIC [µM]
1 | CO[C@@H]1[C@@H](C)O[C@@H](OC[C@@]23C[C@@H]4[C@H](C)CC[C@H]4[C@@]4(C(=O)O)C[C@@H]2C=C(C(C)C)[C@@]34C(=O)O)[C@@H](O)[C@@]12OC(=O)[C@H](CCCCCCCC(=O)O)O2 | 15 (≈ 10.6 µg/mL)
2 | CC(C)C1=C[C@H]2C[C@]3(C(=O)O)[C@@H]4CC[C@@H](C)[C@H]4C[C@@]2(CO)[C@]13C(=O)O | 24 (≈ 8.36 µg/mL)
3 | CO[C@@H]1[C@@H](C)O[C@@H](OC[C@@]23C[C@@H]4[C@H](C)CC[C@H]4[C@@]4(C=O)C[C@@H]2C=C(C(C)C)[C@@]34C(=O)O)[C@@H](O)[C@@]12OC(=O)[C@H](CCCC(=O)O)O2 | 12 (≈ 7.62 µg/mL)
4 | CC(C)C1=C[C@H]2C[C@]3(C=O)[C@@H]4CC[C@@H](C)[C@H]4C[C@@]2(CO)[C@]13C(=O)O | 18 (≈ 5.98 µg/mL)
5 | COC(=O)Nc1nc2ccccc2[nH]1 [CARBENDAZIM] | 0.16 (≈ 0.0306 µg/mL)

Second part, the molecule after the results:

Row | MIC [µM] | SMILES
6 | 3.7 (≈ 2.56 µg/mL) | CO[C@@H]1[C@@H](C)O[C@@H](OC[C@@]23C[C@@H]4[C@H](C)CC[C@H]4[C@@]4(C=O)C[C@@H]2C=C(C(C)C)[C@@]34C(=O)O)[C@@H](O)[C@@]12OC(=O)[C@H](CCCCCCCC(=O)O)O2
7 | 9.8 (≈ 6.36 µg/mL) | COC(=O)CCC[C@@H]1O[C@@]2(OC1=O)[C@H](O)[C@H](OC[C@@]13C[C@@H]4[C@H](C)CC[C@H]4[C@@]4(C=O)C[C@@H]1C=C(C(C)C)[C@@]34C(=O)O)O[C@H](C)[C@H]2OC
8 | 8.7 (≈ 5.77 µg/mL) | CO[C@@H]1[C@@H](C)O[C@@H](OC[C@@]23C[C@@H]4[C@H](C)CC[C@H]4[C@@]4(C=O)C[C@@H]2C=C(C(C)C)[C@@]34C(=O)O)[C@@H](O)[C@@]12OC(=O)[C@H](CCCCCC(=O)O)O2
9 | 2.9 (≈ 2.04 µg/mL) | COC(=O)CCCCCCC[C@@H]1O[C@@]2(OC1=O)[C@H](O)[C@H](OC[C@@]13C[C@@H]4[C@H](C)CC[C@H]4[C@@]4(C=O)C[C@@H]1C=C(C(C)C)[C@@]34C(=O)O)O[C@H](C)[C@H]2OC
10 | 13 (≈ 9.37 µg/mL) | COC(=O)CCCCCCC[C@@H]1O[C@@]2(OC1=O)[C@H](O)[C@H](OC[C@@]13C[C@@H]4[C@H](C)CC[C@H]4[C@@]4(C(=O)O)C[C@@H]1C=C(C(C)C)[C@@]34C(=O)O)O[C@H](C)[C@H]2OC

Source: ChEMBL document CHEMBL4414571, “Sordarin Diterpene Glycosides with an Unusual 1,3-Dioxolan-4-one Ring from the Zoanthid-Derived Fungus Curvularia hawaiiensis TA26-15” (2019)
